The values below come from ChEMBL document CHEMBL3232897, “Synthesis, antiproliferative and antibacterial activity of new amides of salinomycin” (Bioorg Med Chem Lett, 2014).

Test [1] concerns LoVo. Briefly: Resistance index, ratio of IC50 for human LoVo/DX cells to IC50 for human LoVo cells. The test is classed as functional. An outline of the steps:
(§1)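 Index of resistance is the IC50 in the resistant subline (HL-60/vinc or LoVo/DX) divided by the IC50 in its parental line (HL-60 or LoVo). Each IC50 is the concentration giving 50% growth inhibition. Bands are 0–2 sensitive, 2–10 moderate, above 10 strongly resistant.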

Test [2] in a line: Antiproliferative activity against human HL60/Vinc cells. The class given is functional, cell-based. An outline of the steps: (§2)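 IC50 is the concentration giving 50% growth inhibition, reported as mean with SD. HL-60/vinc and LoVo/DX are drug-resistant (MDR) sublines of HL-60 and LoVo. BALB/3T3 is a normal murine embryonic fibroblast line.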
Test [3] deals with HL-60. In words: Resistance index, ratio of IC50 for human HL60/Vinc cells to IC50 for human HL60 cells. The test is classed as functional. An outline of the steps: as §1
Test [4] is described as follows: Selectivity index, ratio of IC50 for mouse BALB/3T3 cells to IC50 for human LoVo/DX cells. The class given is functional. An outline of the steps: (§3)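 Selectivity index is the IC50 in normal murine embryonic fibroblasts (BALB/3T3) divided by the IC50 in the respective cancer line (HL-60, HL-60/vinc, LoVo or LoVo/DX). Each IC50 is the concentration giving 50% growth inhibition. SI >1.0 is taken as favourable.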

For test [5], the system named is HL-60. In words: Antiproliferative activity against human HL60 cells. The test is classed as functional, cell-based. The method in brief:
as §2

Test [6] concerns LoVo. In words: Antiproliferative activity against human LoVo cells. The class given is functional, cell-based. An outline of the steps:
as §2

Test [7] can be described thus: Antiproliferative activity against human LoVo/DX cells. The test is classed as functional, cell-based. An outline of the steps:
as §2

The nature of test [8]: Selectivity index, ratio of IC50 for mouse BALB/3T3 cells to IC50 for human HL60/Vinc cells. The test is classed as functional. The method in brief: as §3
In the next test the test system is BALB/3T3. Briefly: Antiproliferative activity mouse BALB/3T3 cells. The class given is cell-based. An outline of the steps: as §2
The subject of test [9] is HL-60. Briefly: Selectivity index, ratio of IC50 for mouse BALB/3T3 cells to IC50 for human HL60 cells. The class given is functional. An outline of the steps:
as §3

Test [10] concerns LoVo. Briefly: Selectivity index, ratio of IC50 for mouse BALB/3T3 cells to IC50 for human LoVo cells. The class given is functional. The method in brief: as §3

Turning to `CC[C@@H](C(=O)[C@@H](C)[C@@H](O)[C@H](C)[C@@H]1O[C@@H]([C@@H](CC)C(=O)Nc2ccc(NC(=O)[C@H](CC)[C@H]3CC[C@H](C)[C@H]([C@@H](C)[C@H](O)[C@H](C)C(=O)[C@H](CC)[C@H]4O[C@]5(C=C[C@@H](O)[C@]6(CC[C@@](C)([C@H]7CC[C@](O)(CC)[C@H](C)O7)O6)O5)[C@H](C)C[C@@H]4C)O3)cc2)CC[C@@H]1C)[C@H]1O[C@]2(C=C[C@@H](O)[C@]3(CC[C@@](C)([C@H]4CC[C@](O)(CC)[C@H](C)O4)O3)O2)[C@H](C)C[C@@H]1C`, the “Ratio IC50” value in the test with LoVo [1] came to 0.35; in the test with HL-60 [3], 7.99; in test [4], 7.2; in test [8], 1.26; with HL-60 [9], 10.07; with LoVo [10], 2.49. For the same molecule, the IC50 is 16.1 µM in test [2]; 2 µM in the test on HL-60 [5]; 8.1 µM in the test on LoVo [6]; 2.8 µM in test [7]; 20.2 µM in the test with BALB/3T3.

Turning to `CC[C@@H](C(=O)[C@@H](C)[C@@H](O)[C@H](C)[C@@H]1O[C@@H]([C@@H](CC)C(=O)NCCc2ccc(F)cc2)CC[C@@H]1C)[C@H]1O[C@]2(C=C[C@@H](O)[C@]3(CC[C@@](C)([C@H]4CC[C@](O)(CC)[C@H](C)O4)O3)O2)[C@H](C)C[C@@H]1C`, the “Ratio IC50” value with LoVo [1] is on record as 0.57; with HL-60 [3], 2.98; in [4], 19.57; in test [8], 6.8; in the test with HL-60 [9] it was 20.27; in the test with LoVo [10], 11.2. In addition, the IC50 in [2] was 6.7 µM; with HL-60 [5] it was 2.3 µM; with LoVo [6], 4.1 µM; in [7], 2.3 µM; in the test on BALB/3T3, 45.8 µM.

Regarding `COc1cccc2c1C(=O)c1c(O)c3c(c(O)c1C2=O)C[C@@](O)(C(=O)CO)C[C@@H]3O[C@H]1C[C@H](N)[C@H](O)[C@H](C)O1` [DOXORUBICIN], the “Ratio IC50” value in the test with LoVo [1] is recorded as 37.94; in the test on HL-60 [3], 44.5; in test [4], 0.07; in [8], 0.27; with HL-60 [9], 12; with LoVo [10], 2.82. In addition, the IC50 in [2] came to 1.8 µM; in the test on HL-60 [5] it was 0.04 µM; with LoVo [6] it was 0.17 µM; in test [7] it was 6.5 µM; with BALB/3T3, 0.5 µM.

On to `CC[C@@H](C(=O)[C@@H](C)[C@@H](O)[C@H](C)[C@@H]1O[C@@H]([C@@H](CC)C(=O)NCCCCNC(=O)[C@H](CC)[C@H]2CC[C@H](C)[C@H]([C@@H](C)[C@H](O)[C@H](C)C(=O)[C@H](CC)[C@H]3O[C@]4(C=C[C@@H](O)[C@]5(CC[C@@](C)([C@H]6CC[C@](O)(CC)[C@H](C)O6)O5)O4)[C@H](C)C[C@@H]3C)O2)CC[C@@H]1C)[C@H]1O[C@]2(C=C[C@@H](O)[C@]3(CC[C@@](C)([C@H]4CC[C@](O)(CC)[C@H](C)O4)O3)O2)[C@H](C)C[C@@H]1C`, for which the “Ratio IC50” value in the test with LoVo [1] is 0.36; with HL-60 [3], 4.95; in test [4], 5.13; in [8], 1.47; with HL-60 [9], 7.28; in the test on LoVo [10] it was 1.85. The IC50 in test [2] is 13.5 µM; with HL-60 [5], 2.7 µM; in the test with LoVo [6] it was 10.7 µM; in test [7], 3.9 µM; with BALB/3T3 it was 19.8 µM.

In the case of `CC[C@@H](C(=O)[C@@H](C)[C@@H](O)[C@H](C)[C@@H]1O[C@@H]([C@@H](CC)C(=O)NCCc2c[nH]cn2)CC[C@@H]1C)[C@H]1O[C@]2(C=C[C@@H](O)[C@]3(CC[C@@](C)([C@H]4CC[C@](O)(CC)[C@H](C)O4)O3)O2)[C@H](C)C[C@@H]1C`, the “Ratio IC50” value is recorded as 1.07 in the test on LoVo [1]; 7.46 in the test with HL-60 [3]; 0.99 in test [4]; 1.04 in test [8]; 7.79 in the test with HL-60 [9]; 1.06 in the test on LoVo [10]. In addition, the IC50 in test [2] amounted to 33.1 µM; in the test on HL-60 [5], 4.4 µM; with LoVo [6], 32.5 µM; in [7] it was 34.8 µM; in the test with BALB/3T3 it was 34.5 µM.

As for `C#CCNC(=O)[C@H](CC)[C@H]1CC[C@H](C)[C@H]([C@@H](C)[C@H](O)[C@H](C)C(=O)[C@H](CC)[C@H]2O[C@]3(C=C[C@@H](O)[C@]4(CC[C@@](C)([C@H]5CC[C@](O)(CC)[C@H](C)O5)O4)O3)[C@H](C)C[C@@H]2C)O1`, the “Ratio IC50” value is 0.56 with LoVo [1]; 1.97 in the test with HL-60 [3]; 9.6 in test [4]; 3.29 in test [8]; 6.47 in the test on HL-60 [9]; 5.4 in the test with LoVo [10]. For the same molecule, the IC50 in [2] was 11.3 µM; with HL-60 [5] it was 5.7 µM; in the test on LoVo [6], 6.9 µM; in test [7], 3.9 µM; in the test with BALB/3T3, 37.1 µM.

As to `CC[C@@H](C(=O)[C@@H](C)[C@@H](O)[C@H](C)[C@@H]1O[C@@H]([C@@H](CC)C(=O)NCC2COCCOCCOCCOCCO2)CC[C@@H]1C)[C@H]1O[C@]2(C=C[C@@H](O)[C@]3(CC[C@@](C)([C@H]4CC[C@](O)(CC)[C@H](C)O4)O3)O2)[C@H](C)C[C@@H]1C` (stereo partly drawn), the “Ratio IC50” value in the test on LoVo [1] is given as 0.35; in the test with HL-60 [3], 1.16; in [4], 3.69; in test [8], 1.16; in the test on HL-60 [9], 1.35; with LoVo [10], 1.3. The IC50 in [2] was 27 µM; in the test with HL-60 [5] it was 23.2 µM; with LoVo [6], 24.1 µM; in test [7], 8.5 µM; in the test with BALB/3T3, 31.3 µM.

Turning to `CC[C@@H](C(=O)[C@@H](C)[C@@H](O)[C@H](C)[C@@H]1O[C@@H]([C@@H](CC)C(=O)NCCc2ccc(O)c(O)c2)CC[C@@H]1C)[C@H]1O[C@]2(C=C[C@@H](O)[C@]3(CC[C@@](C)([C@H]4CC[C@](O)(CC)[C@H](C)O4)O3)O2)[C@H](C)C[C@@H]1C`, the “Ratio IC50” value in the test with LoVo [1] is 1.1; in the test on HL-60 [3], 2.48; in [4] it was 1.34; in [8], 0.83; in the test on HL-60 [9], 2.05; in the test with LoVo [10] it was 1.47. The IC50 in [2] amounted to 6.9 µM; in the test with HL-60 [5], 2.8 µM; in the test on LoVo [6], 3.9 µM; in test [7] it was 4.3 µM; with BALB/3T3, 5.7 µM.
